Experimental data taken from ChEMBL document CHEMBL1125643, “N-(5-fluorobenzothiazol-2-yl)-2-guanidinothiazole-4-carboxamide. A novel, systemically active antitumor agent effective against 3LL Lewis lung carcinoma” (J Med Chem, 1991).
Values joined by “and” are separate entries in the source; they are usually repeats but may differ in a detail not shown here. Identical values can stand only once.

What was measured:
Mus sp. [1] = assay: Drug related lethality is percent animals in treated groups dying prior to first tumor related death in untreated groups measured in BDF1 mice after ip administration at 5 mg/kg dose 3 days after tumor challenge; format: toxicity, organism-based; set-up: dose 5 mg/kg, route intraperitoneal; conditions: in vivo, 72 h
Mus sp. [2] = assay: Drug related lethality is percent animals in treated groups dying prior to first tumor related death in untreated groups measured in BDF1 mice after ip administration at 10 mg/kg dose 3 days after tumor challenge; format: toxicity, organism-based; set-up: dose 10 mg/kg, route intraperitoneal; conditions: in vivo, 72 h
[3] = Drug related lethality is percent animals in treated groups dying prior to first tumor related death in untreated groups measured in BDF1 mice after ip administration at 8 mg/kg dose days 3,7,11 after tumor challenge; format: toxicity, organism-based; set-up: dose 8 mg/kg, route intraperitoneal; conditions: BDF1, mus sp., in vivo, read-out: Lethality
Mus sp. [4] = assay: In vivo activity measured against 3LL metastasis in BDF1 mice after ip administration at 16 mg/kg dose, dosing on days 3,7,11 after tumor challenge; format: functional; conditions: route intraperitoneal
Mus sp. [5] = assay: In vivo activity measured against 3LL metastasis in BDF1 mice after ip administration at 8 mg/kg dose, dosing on days 3,7,11 after tumor challenge; format: functional; conditions: route intraperitoneal
Mus sp. [6] = assay: In vivo activity measured against 3LL metastasis in BDF1 mice after ip administration at 32 mg/kg dose, dosing on days 3,7,11 after tumor challenge; format: functional; conditions: route intraperitoneal
[7] = Drug related lethality is percent animals in treated groups dying prior to first tumor related death in untreated groups measured in BDF1 mice after ip administration at 16 mg/kg dose days 3,7,11 after tumor challenge; format: toxicity, organism-based; set-up: dose 16 mg/kg, route intraperitoneal; conditions: BDF1, mus sp., in vivo, read-out: Lethality
[8] = Drug related lethality is percent animals in treated groups dying prior to first tumor related death in untreated groups measured in BDF1 mice after ip administration at 32 mg/kg dose days 3,7,11 after tumor challenge; format: toxicity, organism-based; set-up: dose 32 mg/kg, route intraperitoneal; conditions: BDF1, mus sp., in vivo, read-out: Lethality
[9] = Drug related lethality is percent animals in treated groups dying prior to first tumor related death in untreated groups measured in BDF1 mice after ip administration at 6.25 mg/kg dose; format: toxicity, organism-based; set-up: dose 6.25 mg/kg, route intraperitoneal; conditions: BDF1, mus sp., in vivo, read-out: Lethality
How it was run: (§1)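 Female BDF1 mice (18–20 g) were implanted in the lateral tail vein with 6×10^5 log-phase 3LL cells in 0.20 mL RPMI 1640 and then randomized, seven per group. Drug was dissolved in DMSO (20% of final volume) and diluted with sterile saline to a fine suspension. Mice received 200 μL ip daily from day 2 to day 9 (8 treatments) and were monitored daily. Lethality counted deaths before the first tumor-related control death.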

[10] = Drug related lethality is percent animals in treated groups dying prior to first tumor related death in untreated groups measured in BDF1 mice after po administration at 400 mg/kg dose; format: toxicity, organism-based; set-up: dose 400 mg/kg, route oral; conditions: BDF1, mus sp., in vivo, read-out: Lethality
How it was run: (§2)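 Female BDF1 mice (18–20 g) were implanted in the tail vein with 6×10^5 3LL cells in 0.20 mL RPMI 1640, seven per group. Drug was dissolved in DMSO (20% final) and diluted with saline to a fine suspension. Mice were dosed orally, 200 μL, from day 2 to day 9 (8 treatments). Lethality is the percentage of treated mice dying before the first tumor-related death among untreated controls.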

[11] = Drug related lethality is percent animals in treated groups dying prior to first tumor related death in untreated groups measured in BDF1 mice after po administration at 50 mg/kg dose; format: toxicity, organism-based; set-up: dose 50 mg/kg, route oral; conditions: BDF1, mus sp., in vivo, read-out: Lethality; how it was run: as §2
Mus sp. [12] = assay: In vivo activity measured against 3LL metastasis in BDF1 mice after ip administration at 100 mg/kg dose, dosing on days 2-8 after tumor challenge; format: functional; conditions: route intraperitoneal
How it was run: (§3)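 Female BDF1 mice (18–20 g) given 6×10^5 log-phase 3LL cells iv via tail vein in 0.20 mL RPMI 1640, randomized, 7 per group. Drug freshly dissolved in DMSO (20% of final volume) and diluted with sterile saline to a fine suspension. Dosed 200 μL ip or po, 8 treatments from day 2. Survival monitored daily. %T/C = MST treated/MST control × 100, given as mean (s.e.) over repeat experiments.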

Mus sp. [13] = assay: In vivo activity measured against 3LL metastasis in BDF1 mice after ip administration at 12.5 mg/kg dose, dosing on days 2-8 after tumor challenge; format: functional; conditions: route intraperitoneal; how it was run: as §3
Mus sp. [14] = assay: In vivo activity measured against 3LL metastasis in BDF1 mice after ip administration at 200 mg/kg dose, dosing on days 2-8 after tumor challenge; format: functional; conditions: route intraperitoneal; how it was run: as §3
Mus sp. [15] = assay: In vivo activity measured against 3LL metastasis in BDF1 mice after ip administration at 25 mg/kg dose, dosing on days 2-8 after tumor challenge; format: functional; conditions: route intraperitoneal; how it was run: as §3
[16] = Drug related lethality is percent animals in treated groups dying prior to first tumor related death in untreated groups measured in BDF1 mice after ip administration at 400 mg/kg dose; format: toxicity, organism-based; set-up: dose 400 mg/kg, route intraperitoneal; conditions: BDF1, mus sp., in vivo, read-out: Lethality; how it was run: as §1
Mus sp. [17] = assay: In vivo activity measured against 3LL metastasis in BDF1 mice after ip administration at 50 mg/kg dose, dosing on days 2-8 after tumor challenge; format: functional; conditions: route intraperitoneal; how it was run: as §3
Mus sp. [18] = assay: In vivo activity measured against 3LL metastasis in BDF1 mice after ip administration at 6.25 mg/kg dose, dosing on days 2-8 after tumor challenge; format: functional; conditions: route intraperitoneal; how it was run: as §3
Mus sp. [19] = assay: In vivo activity measured against 3LL metastasis in BDF1 mice after po administration at 200 mg/kg dose, dosing on days 2-8 after tumor challenge; format: functional; how it was run: as §3
Mus sp. [20] = assay: In vivo activity measured against 3LL metastasis in BDF1 mice after po administration at 25 mg/kg dose, dosing on days 2-8 after tumor challenge; format: functional; how it was run: as §3
[21] = Drug related lethality is percent animals in treated groups dying prior to first tumor related death in untreated groups measured in BDF1 mice after po administration at 100 mg/kg dose; format: toxicity, organism-based; set-up: dose 100 mg/kg, route oral; conditions: BDF1, mus sp., in vivo, read-out: Lethality; how it was run: as §2
[22] = Drug related lethality is percent animals in treated groups dying prior to first tumor related death in untreated groups measured in BDF1 mice after po administration at 12.5 mg/kg dose; format: toxicity, organism-based; set-up: dose 12.5 mg/kg, route oral; conditions: BDF1, mus sp., in vivo, read-out: Lethality; how it was run: as §2
[23] = Drug related lethality is percent animals in treated groups dying prior to first tumor related death in untreated groups measured in BDF1 mice after po administration at 200 mg/kg dose; format: toxicity, organism-based; set-up: dose 200 mg/kg, route oral; conditions: BDF1, mus sp., in vivo, read-out: Lethality; how it was run: as §2
[24] = Drug related lethality is percent animals in treated groups dying prior to first tumor related death in untreated groups measured in BDF1 mice after po administration at 25 mg/kg dose; format: toxicity, organism-based; set-up: dose 25 mg/kg, route oral; conditions: BDF1, mus sp., in vivo, read-out: Lethality; how it was run: as §2
[25] = Drug related lethality is percent animals in treated groups dying prior to first tumor related death in untreated groups measured in BDF1 mice after ip administration at 100 mg/kg dose; format: toxicity, organism-based; set-up: dose 100 mg/kg, route intraperitoneal; conditions: BDF1, mus sp., in vivo, read-out: Lethality; how it was run: as §1
[26] = Drug related lethality is percent animals in treated groups dying prior to first tumor related death in untreated groups measured in BDF1 mice after ip administration at 12.5 mg/kg dose; format: toxicity, organism-based; set-up: dose 12.5 mg/kg, route intraperitoneal; conditions: BDF1, mus sp., in vivo, read-out: Lethality; how it was run: as §1
[27] = Drug related lethality is percent animals in treated groups dying prior to first tumor related death in untreated groups measured in BDF1 mice after ip administration at 200 mg/kg dose; format: toxicity, organism-based; set-up: dose 200 mg/kg, route intraperitoneal; conditions: BDF1, mus sp., in vivo, read-out: Lethality; how it was run: as §1
[28] = Drug related lethality is percent animals in treated groups dying prior to first tumor related death in untreated groups measured in BDF1 mice after ip administration at 25 mg/kg dose; format: toxicity, organism-based; set-up: dose 25 mg/kg, route intraperitoneal; conditions: BDF1, mus sp., in vivo, read-out: Lethality; how it was run: as §1
Mus sp. [29] = assay: In vivo activity measured against 3LL metastasis in BDF1 mice after po administration at 50 mg/kg dose, dosing on days 2-8 after tumor challenge; format: functional; how it was run: as §3
Mus sp. [30] = assay: In vivo activity was measured against 3LL metastasis in BDF1 mice after po administration at 100 mg/kg dose, dosing on days 2-8 after tumor challenge; format: functional; how it was run: as §3
[31] = Drug related lethality is percent animals in treated groups dying prior to first tumor related death in untreated groups measured in BDF1 mice after ip administration at 50 mg/kg dose; format: toxicity, organism-based; set-up: dose 50 mg/kg, route intraperitoneal; conditions: BDF1, mus sp., in vivo, read-out: Lethality; how it was run: as §1
[32] = Drug related lethality is percent animals in treated groups dying prior to first tumor related death in untreated groups measured in BDF1 mice after ip administration at 400 mg/kg dose days 3 after tumor challenge; conditions: BDF1, mus sp., in vivo
[33] = Drug related lethality is percent animals in treated groups dying prior to first tumor related death in untreated groups measured in BDF1 mice after ip administration at 300 mg/kg dose days 3 after tumor challenge; conditions: BDF1, mus sp., in vivo

CISPLATIN
Lethality (Mus sp. [1]): 0% | Lethality (Mus sp. [2]): 0%

COc1cc([C@@H]2c3cc4c(cc3[C@@H](O[C@@H]3O[C@@H]5CO[C@@H](C)O[C@H]5[C@H](O)[C@H]3O)[C@H]3COC(=O)[C@H]23)OCO4)cc(OC)c1O [ETOPOSIDE]
mortality [3]: 0% | T/C (Mus sp. [4]): 128% | T/C (Mus sp. [5]): 118% | T/C (Mus sp. [6]): 130% | mortality [7]: 0% | mortality [8]: 7%

N=C(N)Nc1nc(C(=O)Nc2nc3cc(F)ccc3s2)cs1
mortality [9]: 0% | mortality [10]: 45.7% | mortality [11]: 2% | T/C (Mus sp. [12]): 160.7% | T/C (Mus sp. [13]): 149.3% | T/C (Mus sp. [14]): 179.7% | T/C (Mus sp. [15]): 153.8% | mortality [16]: 42.9% | T/C (Mus sp. [17]): 153% | T/C (Mus sp. [18]): 112.7% | T/C (Mus sp. [19]): 119% and 150.3% | T/C (Mus sp. [20]): 127% | mortality [21]: 5.7% | mortality [22]: 0% | mortality [23]: 22.7% | mortality [24]: 1.78% | mortality [25]: 0% | mortality [26]: 0% | mortality [27]: 14.3% | mortality [28]: 0% | T/C (Mus sp. [29]): 140.4% | T/C (Mus sp. [30]): 157.7% | mortality [31]: 0.43%

O=P1(N(CCCl)CCCl)NCCCO1 (stereo not drawn) [CYCLOPHOSPHAMIDE ANHYDROUS]
mortality [32]: 14% | mortality [33]: 0%
